Laboratory results reported in ChEMBL document CHEMBL4311975, “Exploration of the antibiotic potentiating activity of indolglyoxylpolyamines” (Eur J Med Chem, 2019).
In brackets after ≈: the same amount, converted by molar mass.

Columns and labels:
Pseudomonas aeruginosa [1] = test: Antibacterial activity against Pseudomonas aeruginosa ATCC 27853 assessed as growth inhibition incubated for 18 hrs by broth dilution method; assay type: functional; settings: ATCC 27853, 18 h
In short: (§1)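 Broth microdilution following CA-SFM recommendations. Inoculum was 10^5 CFU in Mueller-Hinton broth with two-fold serial drug dilutions. Plates were incubated 18 h at 37 °C. MIC was the lowest concentration giving complete inhibition of visible growth. Values are means, n = 3.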

Escherichia coli [2] = test: Antibacterial activity against Escherichia coli ATCC 25922 assessed as growth inhibition incubated for 18 hrs by broth dilution method; assay type: functional; settings: ATCC 25922, 18 h; in short: as §1
Klebsiella pneumoniae [3] = test: Antibacterial activity against Klebsiella pneumoniae ATCC 13443 assessed as growth inhibition; assay type: functional
Acinetobacter baumannii [4] = test: Antibacterial activity against Acinetobacter baumannii AYE assessed as growth inhibition; assay type: functional
Candida albicans = test: Antifungal activity against Candida albicans ATCC 90028 assessed as growth inhibition incubated for 36 hrs by resazurin dye based assay; assay type: functional; settings: ATCC 90028, 36 h
In short: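 Yeast was grown 3 days on YPD agar at 30 °C. Colonies were suspended and diluted in YNB broth to 2.5×10^3 CFU/mL, then added to two-fold compound dilutions (0.008–32 μg/mL final), in duplicate. Plates stood 36 h at 35 °C without shaking. Means, n = 2.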

Staphylococcus aureus [5] = test: Disruption of membrane integrity in Staphylococcus aureus assessed as increase in extracellular ATP level by luciferin-luciferase reagent based luminescence assay; assay type: functional, organism-based
In short: (§2)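 Growing bacteria (P. aeruginosa PAO1 or S. aureus) in MHB at 37 °C were mixed 9:1 with compound, at 4× MIC, and vortexed for 1 s. Luciferin-luciferase reagent was added immediately and luminescence read for 5 s. ATP was quantified by internal standard addition. Squalamine served as positive control.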

Staphylococcus aureus [6] = test: Induction of membrane depolarization in Staphylococcus aureus measured after 15 mins by DiSC3(5) dye based spectrofluorometric method; assay type: functional, organism-based
In short: (§3)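 Bacteria were grown 24 h in MHB at 37 °C, washed in 250 mM sucrose with 5 mM MgSO4, and loaded with 3 μM DiSC3(5) for 1 h at 37 °C. Unbound dye was washed away before compound was added at varied concentrations. Fluorescence was recorded after 15 min on a spectrofluorometer, with pure 3 μM dye as the maximum. CTAB (0.01%) served as positive control.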

Pseudomonas aeruginosa [7] = test: Potentiation of nalidixic acid-induced antibacterial activity against Pseudomonas aeruginosa ATCC 27853 assessed as concentration required to restore 2 ug/ml nalidixic acid activity measured after 18 hrs; assay type: functional
[8] = test system: Staphylococcus intermedius; test: Antibacterial activity against Staphylococcus intermedius 1051997 assessed as growth inhibition incubated for 18 hrs by broth dilution method; assay type: functional; settings: Staphylococcus intermedius, 1051997, 18 h; in short: as §1
[9] = Hemolytic activity against Sprague-Dawley rat RBC assessed as release of hemoglobin at 50 uM incubated for 1 hr relative to control; assay type: ADME, cell-based, Erythrocyte; settings: red blood cells (erythrocytes), read-out: Activity
In short: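 Fresh Sprague-Dawley rat erythrocytes were washed in saline and resuspended at 2% v/v. Cells were incubated with compound in DMSO/PBS for 1 h at 37 °C, then centrifuged at 200 g, and supernatant absorbance read at 540 nm. Results were normalised to DMSO/PBS (0%) and 0.1% Triton X-100 (100%). Single-point testing used 50 μM; HC50 came from 10-point curves. Means of three experiments.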

Pseudomonas aeruginosa [10] = test: Potentiation of erythromycin-induced antibacterial activity against Pseudomonas aeruginosa ATCC 27853 assessed as concentration required to restore 2 ug/ml erythromycin activity measured after 18 hrs; assay type: functional
Acinetobacter baumannii [11] = test: Antibacterial activity against Acinetobacter baumannii ATCC 19606 assessed as growth inhibition incubated for 18 hrs by resazurin dye based assay; assay type: functional; settings: ATCC 19606 = CIP 70.34 = JCM 6841, 18 h
In short: (§4)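 Overnight cultures were diluted 40-fold in MHB and grown 1.5–2 h at 37 °C to mid-log phase. Cells were added at 5×10^5 CFU/mL final to two-fold compound dilutions (0.008–32 μg/mL final), in duplicate, for 18 h at 37 °C. Resazurin (0.001% final) was added for 2 h and MIC read by eye. Means, n = 2.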

[12] = Cytotoxicity against human HEK293 cells measured after 20 hrs by resazurin dye based fluorescence assay; assay type: cell-based
In short: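 HEK293 cells, 5,000/well in DMEM with 10% FBS, were exposed to compound for 20 h at 37 °C, 5% CO2. Resazurin (100 μM final) was added for 3 h, then fluorescence read at ex 560/em 590. Signal was normalised to tamoxifen (74 μg/mL, 0%) and untreated growth (100%), and CC50 came from dose-response fitting. Top dose 32 μg/mL. Means, n = 2.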

Pseudomonas aeruginosa [13] = test: Disruption of membrane integrity in Pseudomonas aeruginosa PAO1 assessed as increase in extracellular ATP level by luciferin-luciferase reagent based luminescence assay; assay type: functional, organism-based; in short: as §2
Staphylococcus aureus [14] = test: Antibacterial activity against Staphylococcus aureus ATCC 25923 assessed as growth inhibition incubated for 18 hrs by broth dilution method; assay type: functional; settings: ATCC 25923, 18 h; in short: as §1
Cryptococcus neoformans = test: Antifungal activity against Cryptococcus neoformans ATCC 208821 assessed as growth inhibition incubated for 36 hrs by resazurin dye based assay; assay type: functional; settings: ATCC 208821, 36 h
In short: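 Cryptococcus was grown 3 days on YPD agar at 30 °C, suspended, and diluted in YNB broth to 2.5×10^3 CFU/mL. Cells were exposed to 0.008–32 μg/mL compound (final), in duplicate, for 36 h at 35 °C without shaking. Resazurin (0.006% final) was added for a further 3 h. MIC was read from absorbance at OD570–600. Means, n = 2.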

Pseudomonas aeruginosa [15] = test: Potentiation of chloramphenicol-induced antibacterial activity against Pseudomonas aeruginosa ATCC 27853 assessed as concentration required to restore 2 ug/ml chloramphenicol activity measured after 18 hrs; assay type: functional
Klebsiella pneumoniae [16] = test: Antibacterial activity against Klebsiella pneumoniae ATCC 700603 assessed as growth inhibition incubated for 18 hrs by resazurin dye based assay; assay type: functional; settings: Klebsiella pneumoniae, 700603, 18 h; in short: as §4
Klebsiella pneumoniae [17] = test: Potentiation of doxycycline-induced antibacterial activity against Klebsiella pneumoniae ATCC 13443 assessed as concentration required to restore 2 ug/ml doxycycline activity measured after 18 hrs; assay type: functional
In short: (§5)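 Inoculum was 5×10^5 CFU in MHB with two-fold serial dilutions of adjuvant plus fixed doxycycline at 2 μg/mL. […] Repeated independently in triplicate.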

L6 = test: Cytotoxicity against rat L6 cells measured after 72 hrs by alamar blue assay; assay type: cell-based; settings: L6, 72 h
In short: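 Rat L6 myoblasts, 4×10^4/well in RPMI 1640 with L-glutamine and 10% FBS, received seven 3-fold dilutions (90 to 0.123 μg/mL) for 72 h. Alamar Blue was added for 2 h and fluorescence read at ex 536/em 588 nm. Podophyllotoxin served as reference. Means, n = 2.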

Acinetobacter baumannii [18] = test: Potentiation of doxycycline-induced antibacterial activity against Acinetobacter baumannii AYE assessed as concentration required to restore 2 ug/ml doxycycline activity measured after 18 hrs; assay type: functional; in short: as §5
Klebsiella pneumoniae [19] = test: Potentiation of nalidixic acid-induced antibacterial activity against Klebsiella pneumoniae ATCC 13443 assessed as concentration required to restore 2 ug/ml nalidixic acid activity measured after 18 hrs; assay type: functional
Pseudomonas aeruginosa [20] = test: Induction of membrane depolarization in Pseudomonas aeruginosa measured after 15 mins by DiSC3(5) dye based spectrofluorometric method; assay type: functional, organism-based; in short: as §3
Escherichia coli [21] = test: Potentiation of nalidixic acid-induced antibacterial activity against Escherichia coli ATCC 25922 assessed as concentration required to restore 2 ug/ml nalidixic acid activity measured after 18 hrs; assay type: functional
Pseudomonas aeruginosa [22] = test: Potentiation of doxycycline-induced antibacterial activity against Pseudomonas aeruginosa ATCC 27853 assessed as concentration required to restore 2 ug/ml doxycycline activity measured after 18 hrs; assay type: functional; in short: as §5
Klebsiella aerogenes = test: Disruption of membrane integrity in Enterobacter aerogenes EA289 assessed as increase in beta-lactamase hydrolysis by using chromogenic nitrocefin as substrate by spectrophotometry analysis; assay type: functional
In short: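 E. aerogenes EA289 was grown in MHB at 37 °C to OD600 0.5, washed in 20 mM potassium phosphate (pH 7.2) with 1 mM MgCl2, and readjusted to OD600 0.5. Cells were exposed to compound at 3.9–250 μM final with nitrocefin at 50 μg/mL final, at room temperature. Hydrolysis was followed as the absorbance rise at 490 nm.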

Escherichia coli [23] = test: Potentiation of doxycycline-induced antibacterial activity against Escherichia coli ATCC 25922 assessed as concentration required to restore 2 ug/ml doxycycline activity measured after 18 hrs; assay type: functional; in short: as §5
Acinetobacter baumannii [24] = test: Potentiation of nalidixic acid-induced antibacterial activity against Acinetobacter baumannii AYE assessed as concentration required to restore 2 ug/ml nalidixic acid activity measured after 18 hrs; assay type: functional

For `CC[C@H]1OC(=O)[C@H](C)[C@@H](O[C@H]2C[C@@](C)(OC)[C@@H](O)[C@H](C)O2)[C@H](C)[C@@H](O[C@@H]2O[C@H](C)C[C@H](N(C)C)[C@H]2O)[C@](C)(O)C[C@@H](C)C(=O)[C@H](C)[C@@H](O)[C@]1(C)O` [ERYTHROMYCIN], the MIC (Pseudomonas aeruginosa [1]) was > 200 µM, the MIC (Escherichia coli [2]) was > 200 µM and the MIC (Klebsiella pneumoniae [3]) was > 200 µM. The MIC (Acinetobacter baumannii [4]) was 200 µM (≈ 147 µg/mL).

With `O=C(NCCCNCCCCNCCCNC(=O)C(=O)c1c[nH]c2ccc(Br)cc12)C(=O)c1c[nH]c2ccc(Br)cc12.O=C(O)C(F)(F)F.O=C(O)C(F)(F)F` the MIC (Pseudomonas aeruginosa [1]) was 50 µM, the MIC (Escherichia coli [2]) was 25 µM and the MIC (Candida albicans) was > 34.4 µM. The Activity (Staphylococcus aureus [5]) was “Dose-dependent effect”, the Activity (Staphylococcus aureus [6]) was “Dose-dependent effect” and the Activity (Pseudomonas aeruginosa [7]) was >200 µM. The MIC [8] was 3.12 µM, the hemolysis at 1 h, 50 µM [9] was 34.7% and the Activity (Pseudomonas aeruginosa [10]) was >200 µM. The MIC (Acinetobacter baumannii [11]) was > 34.4 µM, the CC50 at 20 h [12] was 14.1 µM and the Activity (Pseudomonas aeruginosa [13]) was “Dose-dependent effect”. The MIC (Staphylococcus aureus [14]) was 3.12 µM, the MIC (Cryptococcus neoformans) was 2.2 µM and the Activity (Pseudomonas aeruginosa [15]) was 26.9 µM. The MIC (Klebsiella pneumoniae [16]) was 34.4 µM, the Activity (Klebsiella pneumoniae [17]) was 13.4 µM and the IC50 (L6) was 19.8 µM. The Activity (Acinetobacter baumannii [18]) was 6.72 µM, the Activity (Klebsiella pneumoniae [19]) was 12.5 µM and the Activity (Pseudomonas aeruginosa [20]) was “Dose-dependent effect”. The Activity (Escherichia coli [21]) was 100 µM, the Activity (Pseudomonas aeruginosa [22]) was 3.125 to 6.25 µM and the Activity (Klebsiella aerogenes) was “Dose-dependent effect”. It also gave an Activity (Escherichia coli [23]) of 1.68 µM and an Activity (Acinetobacter baumannii [24]) of 100 µM.

For `O=C(NCCCNCCCCNCCCNC(=O)C(=O)c1c[nH]c2c(F)cccc12)C(=O)c1c[nH]c2c(F)cccc12.O=C(O)C(F)(F)F.O=C(O)C(F)(F)F`, the MIC (Pseudomonas aeruginosa [1]) was 200 µM, the MIC (Escherichia coli [2]) was 200 µM and the MIC (Candida albicans) was > 39.6 µM. The Activity (Staphylococcus aureus [5]) was “Dose-dependent effect”, the Activity (Staphylococcus aureus [6]) was “Dose-dependent effect” and the MIC [8] was > 200 µM. For the same molecule, the hemolysis at 1 h, 50 µM [9] was 8.4%, the MIC (Acinetobacter baumannii [11]) was > 39.6 µM and the CC50 at 20 h [12] was 18.7 µM. The Activity (Pseudomonas aeruginosa [13]) was “Dose-dependent effect”, the MIC (Staphylococcus aureus [14]) was 25 µM and the MIC (Cryptococcus neoformans) was 4.9 µM. The MIC (Klebsiella pneumoniae [16]) was > 39.6 µM, the IC50 (L6) was 38.7 µM and the Activity (Pseudomonas aeruginosa [20]) was “Dose-dependent effect”. For the same molecule, the Activity (Pseudomonas aeruginosa [22]) was 3.125 µM and the Activity (Klebsiella aerogenes) was “Dose-dependent effect”.

With `CCn1cc(C(=O)O)c(=O)c2ccc(C)nc21` [NALIDIXIC ACID] the MIC (Pseudomonas aeruginosa [1]) was > 200 µM, the MIC (Escherichia coli [2]) was > 200 µM and the MIC (Klebsiella pneumoniae [3]) was 100 µM (≈ 23.2 µg/mL). The MIC (Acinetobacter baumannii [4]) was > 200 µM.

For `C[C@H]1c2cccc(O)c2C(=O)C2=C(O)[C@]3(O)C(=O)C(C(N)=O)=C(O)[C@@H](N(C)C)[C@@H]3[C@@H](O)[C@@H]21` [DOXYCYCLINE], the MIC (Pseudomonas aeruginosa [1]) was 90 µM (≈ 40 µg/mL), the MIC (Escherichia coli [2]) was 25 µM (≈ 11.1 µg/mL) and the MIC (Klebsiella pneumoniae [3]) was 25 µM (≈ 11.1 µg/mL). For the same molecule, the MIC (Acinetobacter baumannii [4]) was 12.5 µM (≈ 5.56 µg/mL).
